Results taken from ChEMBL document CHEMBL1124532, “Angiotensin converting enzyme inhibitors: spirapril and related compounds” (J Med Chem, 1989).

Assays:
[1] = biological target: T1, Angiotensin-converting enzyme (Rattus norvegicus) (UniProt P47820); assay: Compound tested in vivo for inhibition of Angiotensin I converting enzyme in rat; type: organism-based
T1 sequence (whole entry): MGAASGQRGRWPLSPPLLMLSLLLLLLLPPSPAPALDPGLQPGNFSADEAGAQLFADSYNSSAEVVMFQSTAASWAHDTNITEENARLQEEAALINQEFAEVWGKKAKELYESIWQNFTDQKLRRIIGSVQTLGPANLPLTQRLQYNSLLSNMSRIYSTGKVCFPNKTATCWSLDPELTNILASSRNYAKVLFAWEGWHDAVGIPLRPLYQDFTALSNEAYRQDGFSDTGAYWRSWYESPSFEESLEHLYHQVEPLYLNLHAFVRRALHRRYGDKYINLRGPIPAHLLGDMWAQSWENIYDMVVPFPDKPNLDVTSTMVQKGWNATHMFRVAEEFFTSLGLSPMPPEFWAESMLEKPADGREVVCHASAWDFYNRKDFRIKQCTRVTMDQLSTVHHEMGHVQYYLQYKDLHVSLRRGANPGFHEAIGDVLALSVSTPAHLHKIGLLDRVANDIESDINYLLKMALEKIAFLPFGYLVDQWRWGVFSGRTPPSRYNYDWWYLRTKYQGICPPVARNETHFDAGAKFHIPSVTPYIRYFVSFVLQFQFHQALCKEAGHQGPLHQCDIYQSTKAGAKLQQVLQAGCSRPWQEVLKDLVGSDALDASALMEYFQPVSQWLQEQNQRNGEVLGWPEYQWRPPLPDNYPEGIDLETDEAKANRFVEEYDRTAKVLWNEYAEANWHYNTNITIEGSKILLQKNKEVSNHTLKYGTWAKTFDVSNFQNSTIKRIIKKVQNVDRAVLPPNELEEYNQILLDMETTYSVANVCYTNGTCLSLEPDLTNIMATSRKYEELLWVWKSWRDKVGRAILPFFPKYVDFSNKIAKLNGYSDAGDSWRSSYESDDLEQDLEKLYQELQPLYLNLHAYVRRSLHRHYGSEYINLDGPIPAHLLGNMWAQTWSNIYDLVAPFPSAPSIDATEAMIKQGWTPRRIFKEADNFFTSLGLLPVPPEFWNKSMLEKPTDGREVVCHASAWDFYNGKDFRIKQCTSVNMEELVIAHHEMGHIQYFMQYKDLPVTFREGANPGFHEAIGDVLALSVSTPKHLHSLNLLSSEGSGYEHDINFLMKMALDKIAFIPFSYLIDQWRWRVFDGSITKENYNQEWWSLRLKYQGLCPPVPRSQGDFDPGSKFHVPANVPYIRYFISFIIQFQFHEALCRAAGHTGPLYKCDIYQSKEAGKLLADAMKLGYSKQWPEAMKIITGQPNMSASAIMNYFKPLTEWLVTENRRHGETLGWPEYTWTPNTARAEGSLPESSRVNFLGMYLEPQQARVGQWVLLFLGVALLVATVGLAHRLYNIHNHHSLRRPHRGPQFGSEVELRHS
In short: (§1)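 Male Sprague-Dawley rats (280–365 g) anesthetized with inactin (100 mg/kg ip) or dial urethane, with carotid blood pressure recorded. AI 1 µg/kg iv was given before and 5 min after each cumulative iv drug dose (3, 10, 30 µg/kg; EtOH/saline, ≤12% EtOH). Percent of control pressor response was regressed on log dose to give ID50 per animal, then averaged.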

[2] = Compound tested in vitro for inhibition of Angiotensin I converting enzyme in rat
In short: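 Cushman–Cheung method using crude ACE enzyme preparations, with batches varying over the study period. IC50 was determined, and a reference ACE inhibitor was assayed concurrently in each run.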

[3] = biological target: T2, Angiotensin-converting enzyme (Homo sapiens, UniProt P12821); assay: Compound was tested for inhibitory activity against angiotensin converting enzyme when administered intravenously to anesthetized dogs; details: Canis lupus familiaris; target entry is the homologue from another species
[4] = biological target: T3, Angiotensin-converting enzyme (Rattus norvegicus, UniProt P47820); assay: (§2) Compound tested in vitro for inhibition of Angiotensin I converting enzyme
T3 sequence (P47820 whole entry): T1 sequence (whole entry)
In short: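 In vitro ACE inhibition by the Cushman–Cheung procedure using crude enzyme preparations whose batches varied over time. IC50 determined with a reference inhibitor run concurrently.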

Canis familiaris = organism: Canis familiaris; assay: Compound was tested for its efficacy in dog; type: functional, Canis lupus familiaris
[5] = biological target: T1, Angiotensin-converting enzyme (Rattus norvegicus); assay: Compound tested in vivo for inhibition of angiotensin converting enzyme in rat; type: organism-based; in short: as §1
[6] = biological target: T2, Angiotensin-converting enzyme; assay: as §2

T2 sequence (P12821 whole entry): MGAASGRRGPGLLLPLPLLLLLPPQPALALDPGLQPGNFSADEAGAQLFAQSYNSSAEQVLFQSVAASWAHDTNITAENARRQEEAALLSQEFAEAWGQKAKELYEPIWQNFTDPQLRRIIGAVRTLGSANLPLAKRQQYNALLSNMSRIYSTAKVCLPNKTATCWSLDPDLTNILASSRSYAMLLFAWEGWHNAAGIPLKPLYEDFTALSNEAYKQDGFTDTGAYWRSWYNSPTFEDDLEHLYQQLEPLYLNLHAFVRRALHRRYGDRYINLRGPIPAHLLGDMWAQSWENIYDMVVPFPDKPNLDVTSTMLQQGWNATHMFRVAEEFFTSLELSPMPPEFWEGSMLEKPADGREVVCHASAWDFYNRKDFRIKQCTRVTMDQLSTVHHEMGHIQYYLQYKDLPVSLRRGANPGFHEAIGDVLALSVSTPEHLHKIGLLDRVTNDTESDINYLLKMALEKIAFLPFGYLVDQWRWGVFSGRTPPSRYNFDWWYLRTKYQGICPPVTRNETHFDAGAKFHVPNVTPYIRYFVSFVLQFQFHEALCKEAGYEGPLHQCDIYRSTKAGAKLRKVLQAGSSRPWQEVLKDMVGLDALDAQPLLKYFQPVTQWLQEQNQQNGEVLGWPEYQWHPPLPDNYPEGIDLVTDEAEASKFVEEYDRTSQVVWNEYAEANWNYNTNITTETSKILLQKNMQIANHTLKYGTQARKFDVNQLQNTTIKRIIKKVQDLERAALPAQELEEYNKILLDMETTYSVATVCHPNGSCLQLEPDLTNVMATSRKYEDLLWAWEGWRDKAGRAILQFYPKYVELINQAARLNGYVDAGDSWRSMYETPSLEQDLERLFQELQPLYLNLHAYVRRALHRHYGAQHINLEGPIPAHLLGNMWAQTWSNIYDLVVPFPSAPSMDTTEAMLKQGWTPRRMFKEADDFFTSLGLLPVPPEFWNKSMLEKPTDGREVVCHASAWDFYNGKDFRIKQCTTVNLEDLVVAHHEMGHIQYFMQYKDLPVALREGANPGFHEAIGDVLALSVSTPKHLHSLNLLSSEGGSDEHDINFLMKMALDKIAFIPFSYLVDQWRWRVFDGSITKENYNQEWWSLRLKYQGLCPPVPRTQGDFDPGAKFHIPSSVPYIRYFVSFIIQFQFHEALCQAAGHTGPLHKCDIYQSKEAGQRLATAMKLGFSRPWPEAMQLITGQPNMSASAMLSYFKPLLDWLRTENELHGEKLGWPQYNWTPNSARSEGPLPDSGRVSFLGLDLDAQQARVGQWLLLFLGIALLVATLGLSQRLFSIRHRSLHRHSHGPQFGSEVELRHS

With C[C@H](N[C@@H](CCc1ccccc1)C(=O)O)C(=O)N1CCC[C@H]1C(=O)O the ID50 [1] was 0.015 mg/kg.
NCCCC[C@H](N[C@@H](CCc1ccccc1)C(=O)O)C(=O)N1CCC[C@H]1C(=O)O [LISINOPRIL ANHYDROUS] gave an IC50 [2] of 0.0012 µM.
For CCOC(=O)[C@H](CCc1ccccc1)N[C@@H](C)C(=O)N1CC2(C[C@H]1C(=O)O)SCCS2, the ID50 [3] was 0.3 mg/kg, the IC50 [4] was 0.067 µM and the Efficacy (Canis familiaris) was 0.3 mg/kg. The ID50 [5] was 0.016 mg/kg.
NCCCC[C@H](N[C@@H](CCc1ccccc1)C(=O)O)C(=O)N1CC2(C[C@H]1C(=O)O)SCCS2 showed an IC50 [6] of 0.0005 µM and an ID50 [1] of 0.01 mg/kg.
Compound CCOC(=O)[C@H](CCc1ccccc1)N[C@@H](CCCCN)C(=O)N1CC2(C[C@H]1C(=O)O)SCCS2 has an IC50 [6] of 0.2 µM and an ID50 [1] of 0.01 mg/kg.
In the case of CCOC(=O)[C@H](CCc1ccccc1)NCC(=O)N1CC2(C[C@H]1C(=O)O)SCCS2, the ID50 [1] is reported as 0.221 mg/kg.
CCOC(=O)C(CCc1ccccc1)N[C@@H](C)C(=O)N1CC2(C[C@H]1C(=O)O)SCCS2 (stereo partly drawn) showed an IC50 [2] of 0.092 µM.
CCOC(=O)[C@H](CCc1ccccc1)N[C@@H](C)C(=O)N1CCC[C@H]1C(=O)O showed an ID50 [5] of 0.057 mg/kg.
